Reference: ChEMBL document CHEMBL3785023, “Development and Pharmacological Characterization of Selective Blockers of 2-Arachidonoyl Glycerol Degradation with Efficacy in Rodent Models of Multiple Sclerosis and Pain” (J Med Chem, 2016)

How the values were obtained:
[1] = biological target: T1, Monoglyceride lipase (Homo sapiens, UniProt Q99685); assay: Inhibition of recombinant C-terminal His6-tagged human MAGL expressed in Escherichia coli using 2-arachidonoyl-[3H]-glycerol as substrate incubated for 20 mins by scintillation counting method
T1 sequence (Q99685 whole entry): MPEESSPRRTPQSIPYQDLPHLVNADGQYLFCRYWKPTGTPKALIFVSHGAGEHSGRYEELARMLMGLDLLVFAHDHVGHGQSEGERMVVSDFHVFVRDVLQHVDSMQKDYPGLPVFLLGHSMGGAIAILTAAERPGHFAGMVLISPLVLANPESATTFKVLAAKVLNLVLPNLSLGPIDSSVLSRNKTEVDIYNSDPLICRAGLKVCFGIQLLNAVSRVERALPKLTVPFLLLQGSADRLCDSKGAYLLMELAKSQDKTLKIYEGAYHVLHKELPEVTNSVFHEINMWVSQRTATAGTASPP

[2] = biological target: T2, Fatty-acid amide hydrolase 1 (Homo sapiens, UniProt O00519); assay: Inhibition of recombinant C-terminal His-tagged human FAAH expressed in sf21 cells using N-arachidonoyl-[14C]-ethanolamine as substrate assessed as reduction in [14C]ethanolamine production incubated for 30 mins by scintillation counting method
T2 sequence (O00519 whole entry): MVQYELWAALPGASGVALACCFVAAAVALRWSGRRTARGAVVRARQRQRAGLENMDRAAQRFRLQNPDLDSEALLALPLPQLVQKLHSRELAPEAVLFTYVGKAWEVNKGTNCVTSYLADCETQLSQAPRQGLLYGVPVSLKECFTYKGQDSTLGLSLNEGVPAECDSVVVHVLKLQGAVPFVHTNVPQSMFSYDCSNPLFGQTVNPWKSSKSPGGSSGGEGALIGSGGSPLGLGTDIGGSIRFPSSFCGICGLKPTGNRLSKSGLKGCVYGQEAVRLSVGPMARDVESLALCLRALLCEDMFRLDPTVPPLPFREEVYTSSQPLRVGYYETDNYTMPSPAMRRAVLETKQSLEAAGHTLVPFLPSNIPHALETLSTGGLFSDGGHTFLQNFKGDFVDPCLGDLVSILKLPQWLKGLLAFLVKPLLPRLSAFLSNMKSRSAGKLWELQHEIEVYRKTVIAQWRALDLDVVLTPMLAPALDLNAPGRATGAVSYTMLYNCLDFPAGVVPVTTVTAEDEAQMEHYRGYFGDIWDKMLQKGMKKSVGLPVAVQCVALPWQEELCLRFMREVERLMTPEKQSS
In short: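 Human recombinant FAAH (2 µg/sample) incubated in 50 mM Tris-HCl, pH 9.5, 37 °C, 30 min with N-arachidonoyl-[14C]-ethanolamine diluted with unlabelled AEA. [14C]-ethanolamine released was quantified by scintillation counting of the aqueous phase after extraction with 2 volumes CHCl3/MeOH 1:1. Values are means of three experiments.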

[3] = biological target: T1, Monoglyceride lipase; assay: Inhibition of recombinant C-terminal His6-tagged human MAGL expressed in Escherichia coli using 2-arachidonoyl-[3H]-glycerol as substrate preincubated for 10 mins followed by substrate addition measured after 20 mins by scintillation counting method
In short: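 Human recombinant MGL (10,000xg cytosolic fraction, 0.05 µg/sample) is pre-incubated with compound for 10 min. It is then incubated 20 min at 37 °C in 50 mM Tris-HCl pH 7.0 with 2-arachidonoyl-[3H]-glycerol diluted with unlabelled 2-AG. The mix is extracted with 2 vol CHCl3/MeOH 1:1, and [3H]-glycerol in the aqueous phase is counted by scintillation. Values are means of three experiments.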

[4] = Selectivity ratio of IC50 for human recombinant C-terminal His-tagged FAAH expressed in sf21 cells to IC50 for recombinant C-terminal His6-tagged human MAGL expressed in Escherichia coli
In short: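 Ratio of IC50 values from two radiometric assays, each read by scintillation counting of the aqueous phase after CHCl3/MeOH 1:1 extraction. MGL assay: 10,000xg cytosolic fraction of human recombinant MGL (0.05 µg/sample), 50 mM Tris-HCl pH 7.0, 37 °C, 20 min, 2-arachidonoyl-[3H]-glycerol. FAAH assay: human recombinant FAAH (2 µg/sample), pH 9.5, 37 °C, 30 min, [14C]-anandamide. Means of three experiments.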

[5] = biological target: T3, Fatty-acid amide hydrolase 1 (Mus musculus, UniProt O08914); assay: Inhibition of FAAH in mouse brain membrane using [13C]oleamide as substrate by LC-MS analysis; format: cell membranes
T3 sequence (O08914 whole entry): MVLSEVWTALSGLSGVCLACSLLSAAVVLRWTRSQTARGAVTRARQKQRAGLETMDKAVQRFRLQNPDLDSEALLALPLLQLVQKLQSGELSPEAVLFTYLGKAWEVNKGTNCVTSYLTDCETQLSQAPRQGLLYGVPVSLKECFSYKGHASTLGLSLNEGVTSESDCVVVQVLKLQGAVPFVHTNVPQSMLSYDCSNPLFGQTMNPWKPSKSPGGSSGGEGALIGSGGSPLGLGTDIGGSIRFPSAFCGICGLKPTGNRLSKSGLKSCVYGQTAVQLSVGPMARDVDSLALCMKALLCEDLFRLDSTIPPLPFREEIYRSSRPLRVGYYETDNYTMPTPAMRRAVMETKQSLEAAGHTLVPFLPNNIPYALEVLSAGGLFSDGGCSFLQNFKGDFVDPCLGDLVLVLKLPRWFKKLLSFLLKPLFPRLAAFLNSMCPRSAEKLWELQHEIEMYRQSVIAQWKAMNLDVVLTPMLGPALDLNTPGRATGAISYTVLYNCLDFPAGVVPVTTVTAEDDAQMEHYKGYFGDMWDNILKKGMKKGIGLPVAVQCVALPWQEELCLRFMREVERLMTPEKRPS

[6] = biological target: T4, Fatty-acid amide hydrolase 1 (Rattus norvegicus, UniProt P97612); assay: Inhibition of FAAH in rat brain membranes using N-arachidonoyl-[14C]-ethanolamine as substrate assessed as reduction in [14C]ethanolamine production incubated for 30 mins by scintillation counting method; format: cell membranes, Membrane
T4 sequence (P97612 whole entry): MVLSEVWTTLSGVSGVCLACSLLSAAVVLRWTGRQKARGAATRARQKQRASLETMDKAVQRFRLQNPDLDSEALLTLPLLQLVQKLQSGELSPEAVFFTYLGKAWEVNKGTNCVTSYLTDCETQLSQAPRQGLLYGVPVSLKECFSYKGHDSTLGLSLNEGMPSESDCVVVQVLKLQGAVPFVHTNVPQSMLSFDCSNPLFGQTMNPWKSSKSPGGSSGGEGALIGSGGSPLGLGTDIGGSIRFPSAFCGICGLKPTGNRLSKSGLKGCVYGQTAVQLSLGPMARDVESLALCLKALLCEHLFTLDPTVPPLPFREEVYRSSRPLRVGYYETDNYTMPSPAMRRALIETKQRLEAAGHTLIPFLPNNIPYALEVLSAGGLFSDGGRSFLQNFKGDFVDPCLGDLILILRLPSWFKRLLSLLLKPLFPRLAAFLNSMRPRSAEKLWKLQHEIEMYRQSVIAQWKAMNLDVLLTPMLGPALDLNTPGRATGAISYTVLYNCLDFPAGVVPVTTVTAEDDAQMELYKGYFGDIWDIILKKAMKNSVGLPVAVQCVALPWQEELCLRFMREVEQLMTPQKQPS
In short: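 10,000×g membrane fraction of rat brain (70 µg per sample) incubated in 50 mM Tris-HCl pH 9.5 at 37 °C for 30 min with N-arachidonoyl-[14C]-ethanolamine diluted with AEA. Released [14C]-ethanolamine measured by scintillation counting of the aqueous phase after CHCl3/MeOH 1:1 extraction. Means of three experiments.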

SMILES	IC50 [1] [µM]	IC50 [6] [µM]	further results
O=C1[C@H](c2ccc(F)cc2)[C@@H](c2ccc3c(c2)OCO3)N1C1CCN(C(=O)n2cncn2)CC1 [listing 1 of 2 here]	0.0046	–	IC50 [2]: 4.05 µM; IC50 [3]: 0.104 µM
O=C(N1CCCCC1)n1cncn1	> 10	–	–
O=C1[C@@H](c2ccc(F)cc2)[C@H](c2ccc3c(c2)OCO3)N1C1CCN(C(=O)n2cncn2)CC1	0.0312	–	IC50 [2]: 7.74 µM; Ratio IC50 [4]: 248; IC50 [3]: 0.728 µM
O=C(Oc1ccc([N+](=O)[O-])cc1)N1CCC(C(O)(c2ccc3c(c2)OCO3)c2ccc3c(c2)OCO3)CC1	–	–	IC50 [5]: > 10 µM
O=C1[C@H](c2ccc(F)cc2)[C@@H](c2ccc3c(c2)OCO3)N1C1CCN(C(=O)n2cncn2)CC1 [listing 2 of 2 here]	–	–	Ratio IC50 [4]: 880
O=C1[C@H](c2ccc(F)cc2)[C@@H](c2ccc3c(c2)OCO3)N1C1CCN(Cc2ccccc2)CC1 (racemic)	> 10	–	–
COc1ccc([C@H]2C(=O)N(C3CCN(C(=O)n4cncn4)CC3)[C@@H]2c2ccc(OC)cc2)cc1 (racemic)	–	3.68	–
O=C(Oc1ccc([N+](=O)[O-])cc1)N1CCC(N2C(=O)[C@H](c3ccc(F)cc3)[C@H]2c2ccc3c(c2)OCO3)CC1 (racemic)	0.00141	–	IC50 [2]: > 10 µM; Ratio IC50 [4]: > 7
COc1ccc([C@H]2C(=O)N(C3CCN(C(=O)n4cncn4)CC3)[C@@H]2c2ccc(OC)c(OC)c2)cc1OC (racemic)	–	> 10	–
O=C1[C@H](c2ccc(F)cc2)[C@@H](c2ccc3c(c2)OCO3)N1C1CCN(C(=O)n2ccnc2)CC1 (racemic)	> 10	–	–
COc1ccc([C@H]2C(=O)N(C3CCN(C(=O)n4cncn4)CC3)[C@@H]2c2ccc(OC)c(OC)c2)cc1 (racemic)	–	0.725	–
COc1ccc([C@H]2C(=O)N(C3CCN(C(=O)n4cncn4)CC3)[C@@H]2c2ccc3c(c2)OCO3)cc1 (racemic)	–	2.59	–
O=C1[C@H](c2ccc(F)cc2)[C@@H](c2ccc3c(c2)OCO3)N1C1CCNCC1 (racemic)	> 10	–	–
O=C(OC(C(F)(F)F)C(F)(F)F)N1CCC(N2C(=O)[C@H](c3ccc(F)cc3)[C@H]2c2ccc3c(c2)OCO3)CC1 (racemic)	–	> 50	–
